ChEMBL document CHEMBL4373687, “Introducing nitrogen atoms to amidoalkylindoles: potent and selective cannabinoid type 2 receptor agonists with improved aqueous solubility” (Medchemcomm, 2019)

Experiments:
Cannabinoid receptor 2 [1] = target: T1, Cannabinoid receptor 2 (Homo sapiens, UniProt P34972); assay: Agonist activity at human CB2-receptor expressed in CHO-K1 cells coexpressing G-alpha16 assessed as maximum efficacy by Fluo-4-AM dye based calcium mobilization assay relative to CP55940; assay type: functional, cell-based
T1 sequence (P34972 whole entry): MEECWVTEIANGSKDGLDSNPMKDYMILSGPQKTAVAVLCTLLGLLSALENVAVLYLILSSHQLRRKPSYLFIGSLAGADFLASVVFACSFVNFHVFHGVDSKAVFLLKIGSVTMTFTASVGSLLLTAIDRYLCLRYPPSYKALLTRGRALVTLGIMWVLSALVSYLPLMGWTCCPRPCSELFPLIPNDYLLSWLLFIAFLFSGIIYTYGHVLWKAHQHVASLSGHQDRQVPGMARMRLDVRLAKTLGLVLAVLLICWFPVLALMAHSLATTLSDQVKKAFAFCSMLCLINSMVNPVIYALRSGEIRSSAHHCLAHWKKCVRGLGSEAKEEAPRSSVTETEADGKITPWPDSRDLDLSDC
How it was run: (§1)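 CHO-K1 cells stably co-expressing Gα16 and human CB1 or CB2, seeded 24 h. Loaded with 2 μM fluo-4 AM in HBSS (with sulfinpyrazone, pH 7.4) at 37 °C for 45 min. Compound added and calcium fluorescence recorded (ex 485/em 525 nm). CP55940 positive control, DMSO negative control. Compounds with >50% activation at 10 μM got eight-point curves in triplicate, sigmoidal fit for EC50.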

Cannabinoid receptor 2 [2] = target: T1, Cannabinoid receptor 2; assay: Antagonist activity at human CB2-receptor expressed in CHO-K1 cells coexpressing G-alpha16 at 10 uM pre-incubated for 10 mins and later treated with 100 nM CB-receptor agonist, CP55940 by Fluo-4-AM dye based calcium mobilization assay; assay type: functional, cell-based
How it was run: (§2)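 CHO-K1 cells stably co-expressing Gα16 and human CB1 or CB2, loaded with 2 μM fluo-4 AM in HBSS pH 7.4 at 37 °C for 45 min. Pre-incubated with compound for 10 min at room temperature, then CP55940 added at 100 nM. Peak calcium read over 60 s (ex 485/em 525 nm). Rimonabant positive control. Actives got eight-point curves in triplicate, sigmoidal fit for IC50.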

Cannabinoid receptor 1 [3] = target: T2, Cannabinoid receptor 1 (Homo sapiens, UniProt P21554); assay: Antagonist activity at human CB1-receptor expressed in CHO-K1 cells coexpressing G-alpha16 pre-incubated for 10 mins and later treated with 100 nM CB-receptor agonist, CP55940 by Fluo-4-AM dye based calcium mobilization assay; assay type: cell-based; how it was run: as §2
T2 sequence (P21554 whole entry): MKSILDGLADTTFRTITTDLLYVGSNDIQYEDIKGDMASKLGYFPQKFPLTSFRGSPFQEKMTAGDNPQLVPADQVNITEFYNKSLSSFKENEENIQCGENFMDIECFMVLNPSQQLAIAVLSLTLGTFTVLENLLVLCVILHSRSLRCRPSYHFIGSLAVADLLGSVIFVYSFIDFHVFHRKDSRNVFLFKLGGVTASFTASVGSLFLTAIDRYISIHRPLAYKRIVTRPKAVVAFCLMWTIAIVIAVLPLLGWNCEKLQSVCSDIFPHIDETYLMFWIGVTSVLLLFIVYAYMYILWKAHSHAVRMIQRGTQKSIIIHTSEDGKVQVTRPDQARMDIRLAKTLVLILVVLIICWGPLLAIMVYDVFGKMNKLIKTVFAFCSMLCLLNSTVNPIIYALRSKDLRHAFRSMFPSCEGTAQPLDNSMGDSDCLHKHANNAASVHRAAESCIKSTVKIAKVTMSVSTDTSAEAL

Cannabinoid receptor 2 [4] = target: T1, Cannabinoid receptor 2; assay: Agonist activity at human CB2-receptor expressed in CHO-K1 cells coexpressing G-alpha16 at 10 uM by Fluo-4-AM dye based calcium mobilization assay; assay type: functional, cell-based; how it was run: as §1
Cannabinoid receptor 1 [5] = target: T2, Cannabinoid receptor 1; assay: Agonist activity at human CB1-receptor expressed in CHO-K1 cells coexpressing G-alpha16 at 10 uM by Fluo-4-AM dye based calcium mobilization assay; assay type: cell-based; settings: cho-k1, 10 µM; how it was run: as §1
Cannabinoid receptor 1 [6] = target: T2, Cannabinoid receptor 1; assay: Antagonist activity at human CB1-receptor expressed in CHO-K1 cells coexpressing G-alpha16 at 10 uM pre-incubated for 10 mins and later treated with 100 nM CB-receptor agonist, CP55940 by Fluo-4-AM dye based calcium mobilization assay; assay type: cell-based; how it was run: as §2
Cannabinoid receptor 1 [7] = target: T2, Cannabinoid receptor 1; assay: Agonist activity at human CB1-receptor expressed in CHO-K1 cells coexpressing G-alpha16 by Fluo-4-AM dye based calcium mobilization assay; assay type: cell-based
Cannabinoid receptor 2 [8] = target: T1, Cannabinoid receptor 2; assay: Agonist activity at human CB2-receptor expressed in CHO-K1 cells coexpressing G-alpha16 by Fluo-4-AM dye based calcium mobilization assay; assay type: functional, cell-based
Cannabinoid receptor 1 [9] = target: T2, Cannabinoid receptor 1; assay: Agonist activity at human CB1-receptor expressed in CHO-K1 cells coexpressing G-alpha16 assessed as maximum efficacy by Fluo-4-AM dye based calcium mobilization assay relative to CP55940; assay type: cell-based; how it was run: as §1
Cannabinoid receptor 2 [10] = target: T1, Cannabinoid receptor 2; assay: Antagonist activity at human CB2-receptor expressed in CHO-K1 cells coexpressing G-alpha16 pre-incubated for 10 mins and later treated with 100 nM CB-receptor agonist, CP55940 by Fluo-4-AM dye based calcium mobilization assay; assay type: functional, cell-based; how it was run: as §2
[11] = Kinetic aqueous solubility of compound in phosphate-buffer containing 1% DMSO ultrasonicated for 10 mins at pH 1.4 measured using 80-95% methanol in water as gradient for 19 mins by HPLC analysis; assay type: physicochemical; settings: pH 1.4, 10 min
How it was run: (§3)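 Kinetic solubility: 10 mM DMSO stock diluted into 10 mM phosphate buffer pH 7.4 or 1.4 (final 1% DMSO), sonicated 10 min at room temperature, filtered 0.22 μm. Quantified by C18 HPLC against a standard curve. Gradient 80–95% methanol/water with trifluoroacetic acid over 19 min at 1.2 mL/min. n = 3.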

[12] = Kinetic aqueous solubility of compound in phosphate-buffer containing 1% DMSO ultrasonicated for 10 mins at pH 7.4 measured using 80-95% methanol in water as gradient for 19 mins by HPLC analysis; assay type: physicochemical; settings: pH 7.4, 10 min; how it was run: as §3
[13] = Kinetic aqueous solubility of compound in phosphate-buffer containing 1% DMSO ultrasonicated for 10 mins at pH 7.4 measured using 60-95% methanol in water as gradient for 19 mins by HPLC analysis; assay type: physicochemical; settings: pH 7.4, 10 min
How it was run: (§4)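 Kinetic solubility: 10 mM DMSO stock diluted into 10 mM phosphate buffer pH 7.4 or 1.4 (final 1% DMSO), sonicated 10 min at room temperature, filtered 0.22 μm. Quantified by C18 HPLC against a standard curve. Gradient 60–95% methanol/water with trifluoroacetic acid over 19 min at 1.0 mL/min. n = 3.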

[14] = Kinetic aqueous solubility of compound in phosphate-buffer containing 1% DMSO ultrasonicated for 10 mins at pH 1.4 measured using 60-95% methanol in water as gradient for 19 mins by HPLC analysis; assay type: physicochemical; settings: pH 1.4, 10 min; how it was run: as §4

| SMILES | Emax (Cannabinoid receptor 2 [1]) [%] | inhibition (Cannabinoid receptor 2 [2]) [%] | IC50 (Cannabinoid receptor 1 [3]) | Activity (Cannabinoid receptor 2 [4]) [%] | Activity (Cannabinoid receptor 1 [5]) [%] | inhibition at 10 µM (Cannabinoid receptor 1 [6]) [%] | EC50 (Cannabinoid receptor 1 [7]; read-out: EC50) [nM] | EC50 (Cannabinoid receptor 2 [8]; read-out: EC50) [nM] | Emax (Cannabinoid receptor 1 [9]) [%] | IC50 (Cannabinoid receptor 2 [10]; cho-k1) | EC50 (Cannabinoid receptor 1 [7]; cho-k1) | also measured |
| --- | --- | --- | --- | --- | --- | --- | --- | --- | --- | --- | --- | --- |
| O=C(NC12CC3CC(CC(C3)C1)C2)c1nn(CCN2CCOCC2)c2ccccc12 | 85.3 | < 50 | Not Active | > 50 | > 50 | < 50 | 300 | 58 | 109 | Not Active |  |  |
| CCCCCn1c(C(=O)NC23CC4CC(CC(C4)C2)C3)cc2cccnc21 | 46.2 | < 50 | Not Active | > 50 | < 50 | < 50 |  | 920 |  | Not Active | Not Active |  |
| CCCCCn1c(C(=O)NC23CC4CC(CC(C4)C2)C3)nc2ccccc21 | 62.2 | < 50 | Not Active | > 50 | < 50 | < 50 |  | 320 |  | Not Active | Not Active |  |
| O=C(NC12CC3CC(CC(C3)C1)C2)c1cc2cccnc2n1CCN1CCOCC1 |  | > 50 | Not Active | < 50 | > 50 | < 50 | 650 |  | 88.4 |  |  | EC50 (Cannabinoid receptor 2 [8]; cho-k1): Not Active; IC50 (Cannabinoid receptor 2 [10]; read-out: IC50): 78 nM |
| CCCCCn1c(C(=O)NC23CC4CC(CC(C4)C2)C3)cc2ncccc21 | 50 | < 50 | Not Active | > 50 | < 50 | < 50 |  | 220 |  | Not Active | Not Active |  |
| CCCCCn1cc(C(=O)NC23CC4CC(CC(C4)C2)C3)c2ncccc21 |  | > 50 | Not Active | < 50 | > 50 | < 50 | 180 |  | 48.2 |  |  | EC50 (Cannabinoid receptor 2 [8]; cho-k1): Not Active; IC50 (Cannabinoid receptor 2 [10]; read-out: IC50): 12 nM |
| CCCCCn1nc(C(=O)NC23CC4CC(CC(C4)C2)C3)c2ccccc21 | 58.5 | < 50 | Not Active | > 50 | > 50 | < 50 | 38 | 92 | 99.6 | Not Active |  |  |
| O=C(NC12CC3CC(CC(C3)C1)C2)c1cc2cnccc2[nH]1 | 121 | < 50 | Not Active | > 50 | < 50 | < 50 |  | 2000 |  | Not Active | Not Active |  |
| O=C(NC12CC3CC(CC(C3)C1)C2)c1cc2ccccc2n1CCCCO |  |  |  |  |  |  |  |  |  |  |  | Kinetic_solubility [11]: 16.77 uM/L; log(Kinetic_solubility) [11]: -4.78; Kinetic_solubility [12]: 23.71 uM/L; log(Kinetic_solubility) [12]: -4.63 |
| O=C(NC12CC3CC(CC(C3)C1)C2)c1n[nH]c2ccccc12 | 73.9 | < 50 | Not Active | > 50 | > 50 | < 50 | 17100 | 86 | 67.3 | Not Active |  | Kinetic_solubility [13]: < 10 uM/L; log(Kinetic_solubility) [13]: < -5; Kinetic_solubility [14]: < 10 uM/L; log(Kinetic_solubility) [14]: < -5 |
| CCCCCn1cc(C(=O)NC23CC4CC(CC(C4)C2)C3)c2cccnc21 | 79.4 | < 50 | Not Active | > 50 | > 50 | < 50 | 740 | 32 | 39.1 | Not Active |  |  |
| O=C(NC12CC3CC(CC(C3)C1)C2)c1nc2ccccc2[nH]1 | 85.3 | < 50 | Not Active | > 50 | < 50 | < 50 |  | 520 |  | Not Active | Not Active |  |
| O=C(NC12CC3CC(CC(C3)C1)C2)c1cc2cccnc2[nH]1 | 40.7 | < 50 | Not Active | > 50 | < 50 | < 50 |  | 290 |  | Not Active | Not Active |  |
| O=C(NC12CC3CC(CC(C3)C1)C2)c1cc2ncccc2[nH]1 | 38 | < 50 | Not Active | > 50 | < 50 | < 50 |  | 590 |  | Not Active | Not Active |  |
| CCCCCn1cc(C(=O)NC23CC4CC(CC(C4)C2)C3)c2cnccc21 |  | > 50 | Not Active | < 50 | > 50 | < 50 | 2100 |  | 41 |  |  | EC50 (Cannabinoid receptor 2 [8]; cho-k1): Not Active; IC50 (Cannabinoid receptor 2 [10]; read-out: IC50): 260 nM |
